Laboratory results: ChEMBL document CHEMBL3272112, “Cycloalkanones. 8. Hypocholesterolemic activity of long-chain ketones related to pentadecanone” (J Med Chem, 1976)

Key:
Rattus norvegicus [1] = assay: Hypocholesterolemic activity in Sprague-Dawley rat assessed as serum cholesterol level at 1 mg/kg/day, po administered via intubation measured on day 4 by Liebermann-Burchard method relative to control; assay type: functional
Outline: (§1)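 Male Sprague-Dawley rats given compound homogenized in 1% CMC once daily at 11:00 a.m. by oral intubation needle (0.2 cc), doses calculated on weekly body weights; tail-vein blood drawn 24 h after last dose; nonhemolyzed serum (30 μ) assayed by modified Liebermann-Burchard method; N = 8; % of control, mean ± SD; Student's t test.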

Rattus norvegicus [2] = assay: Hypocholesterolemic activity in Sprague-Dawley rat assessed as serum cholesterol level at 10 mg/kg/day, po administered via intubation measured on day 16 by Liebermann-Burchard method relative to control; assay type: functional; outline: as §1
Rattus norvegicus [3] = assay: Toxicity in Sprague-Dawley rat assessed as increase in body weight at 10 mg/kg/day measured on day 16 (reference value: 195 +/- 16%); assay type: organism-based; conditions: in vivo
Rattus norvegicus [4] = assay: Hypocholesterolemic activity in Sprague-Dawley rat assessed as serum cholesterol level at 5 mg/kg/day, po administered via intubation measured on day 4 by Liebermann-Burchard method relative to control; assay type: functional; outline: as §1
Rattus norvegicus [5] = assay: Hypocholesterolemic activity in Sprague-Dawley rat assessed as serum cholesterol level at 20 mg/kg/day, po administered via intubation measured on day 4 by Liebermann-Burchard method relative to control; assay type: functional; outline: as §1
Rattus norvegicus [6] = assay: Hypocholesterolemic activity in Sprague-Dawley rat assessed as serum cholesterol level at 50 mg/kg/day, po administered via intubation measured on day 4 by Liebermann-Burchard method relative to control; assay type: functional; outline: as §1
Rattus norvegicus [7] = assay: Hypocholesterolemic activity in Sprague-Dawley rat assessed as serum cholesterol level at 1 mg/kg/day, po administered via intubation measured on day 10 by Liebermann-Burchard method relative to control; assay type: functional; outline: as §1
Rattus norvegicus [8] = assay: Hypocholesterolemic activity in Sprague-Dawley rat assessed as serum cholesterol level at 20 mg/kg/day, po administered via intubation measured on day 10 by Liebermann-Burchard method relative to control; assay type: functional; outline: as §1
Rattus norvegicus [9] = assay: Hypocholesterolemic activity in Sprague-Dawley rat assessed as serum cholesterol level at 1 mg/kg/day, po administered via intubation measured on day 16 by Liebermann-Burchard method relative to control; assay type: functional; outline: as §1
Rattus norvegicus [10] = assay: Hypocholesterolemic activity in Sprague-Dawley rat assessed as serum cholesterol level at 5 mg/kg/day, po administered via intubation measured on day 16 by Liebermann-Burchard method relative to control; assay type: functional; outline: as §1
Rattus norvegicus [11] = assay: Hypocholesterolemic activity in Sprague-Dawley rat assessed as serum cholesterol level at 20 mg/kg/day, po administered via intubation measured on day 16 by Liebermann-Burchard method relative to control; assay type: functional; outline: as §1
Rattus norvegicus [12] = assay: Hypocholesterolemic activity in Sprague-Dawley rat assessed as serum cholesterol level at 50 mg/kg/day, po administered via intubation measured on day 16 by Liebermann-Burchard method relative to control; assay type: functional; outline: as §1
Rattus norvegicus [13] = assay: Toxicity in Sprague-Dawley rat assessed as increase in body weight at 5 mg/kg/day administered for 16 days measured on day 16 post last dose (reference value: 195 +/- 16%); assay type: organism-based; conditions: in vivo, 384 h
Rattus norvegicus [14] = assay: Toxicity in Sprague-Dawley rat assessed as increase in body weight at 20 mg/kg/day administered for 16 days measured on day 16 post last dose (reference value: 195 +/- 16%); assay type: organism-based; conditions: in vivo, 384 h
Rattus norvegicus [15] = assay: Toxicity in Sprague-Dawley rat assessed as increase in body weight at 50 mg/kg/day administered for 16 days measured on day 16 post last dose (reference value: 195 +/- 16%); assay type: organism-based; conditions: in vivo, 384 h
Rattus norvegicus [16] = assay: Toxicity in Sprague-Dawley rat assessed as food intake at 20 mg/kg/day measured after 1 week (reference value: 20.9 +/- 4.9 g/day); assay type: organism-based; conditions: in vivo, 168 h
Rattus norvegicus [17] = assay: Toxicity in Sprague-Dawley rat assessed as food intake at 1 mg/kg/day measured after 2 weeks (reference value: 24.8 +/- 1.1 g/day); assay type: organism-based; conditions: in vivo, 336 h
Rattus norvegicus [18] = assay: Toxicity in Sprague-Dawley rat assessed as increase in liver weight at 10 mg/kg/day administered for 16 days measured on day 16 post last dose relative to total body weight (reference value: 4.35 +/- 0.39%); assay type: organism-based; conditions: in vivo, 384 h
Rattus norvegicus [19] = assay: Toxicity in Sprague-Dawley rat assessed as increase in testes weight at 10 mg/kg/day administered for 16 days measured on day 16 post last dose relative to total body weight (reference value: 1.09 +/- 0.01%); assay type: organism-based, Testis; conditions: in vivo, 384 h
Rattus norvegicus [20] = assay: Toxicity in Sprague-Dawley rat assessed as increase in vesicular gland weight at 10 mg/kg/day administered for 16 days measured on day 16 post last dose relative to total body weight (reference value: 0.118 +/- 0.062%); assay type: organism-based; conditions: in vivo, 384 h
Rattus norvegicus [21] = assay: Toxicity in Sprague-Dawley rat assessed as effect on DNA level in liver at 10 mg/kg/day measured after 16 days (reference value: 100 +/- 2%); assay type: organism-based; conditions: in vivo, 384 h
Rattus norvegicus [22] = assay: Toxicity in Sprague-Dawley rat assessed as effect on RNA level in liver at 10 mg/kg/day measured after 16 days (reference value: 100 +/- 6%); assay type: organism-based; conditions: in vivo, 384 h
Rattus norvegicus [23] = assay: Toxicity in Sprague-Dawley rat assessed as effect on protein level in liver at 10 mg/kg/day measured after 16 days (reference value: 100 +/- 5%); assay type: organism-based; conditions: in vivo, 384 h
Rattus norvegicus [24] = organism: Rattus norvegicus; assay: Disruption of rat liver cell membrane assessed as unlysed cells at 5 mg per gram of tissue measured at 15 mins (reference value: 91 +/- 6%); assay type: functional
Outline: (§2)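 Rat liver 10% homogenate in 0.25 M sucrose + 0.001 M EDTA, pH 7.2, incubated at 37°C with Hanke's buffer pH 7.2 and drug suspended in 1% CMC (dose as mg drug per g wet liver); turbidity read as absorbance at 660 nm over 0–4 hr, falling absorbance taken as lysis; expressed as % unlysed cells; vehicle 1% CMC control.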

Rattus norvegicus [25] = organism: Rattus norvegicus; assay: Disruption of rat liver cell membrane assessed as unlysed cells at 10 mg per gram of tissue measured at 15 mins (reference value: 91 +/- 6%); assay type: functional; outline: as §2
Rattus norvegicus [26] = organism: Rattus norvegicus; assay: Disruption of rat liver cell membrane assessed as unlysed cells at 25 mg per gram of tissue measured at 30 mins (reference value: 93 +/- 7%); assay type: functional; outline: as §2
Rattus norvegicus [27] = organism: Rattus norvegicus; assay: Disruption of rat liver cell membrane assessed as unlysed cells at 5 mg per gram of tissue measured at 1 hr (reference value: 90 +/- 4%); assay type: functional; outline: as §2
Rattus norvegicus [28] = organism: Rattus norvegicus; assay: Disruption of rat liver cell membrane assessed as unlysed cells at 25 mg per gram of tissue measured at 1 hr (reference value: 90 +/- 4%); assay type: functional; outline: as §2
Rattus norvegicus [29] = organism: Rattus norvegicus; assay: Disruption of rat liver cell membrane assessed as unlysed cells at 10 mg per gram of tissue measured at 4 hrs (reference value: 17 +/- 4%); assay type: functional; outline: as §2
Rattus norvegicus [30] = organism: Rattus norvegicus; assay: Disruption of rat liver lysosomal membrane assessed as free acid phosphatase activity at 25 mg per gram of tissue measured after 1 hr (reference value: 100 +/- 16%); assay type: functional, tissue-based
Outline: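 10% rat liver homogenate incubated with Hanke's buffer pH 7.2 and drug suspension in 1% CMC in a shaker at 37°C; aliquot removed after 1 hr and percent free (unbound) acid phosphatase activity determined as an index of lysosomal membrane rupture.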

Rattus norvegicus [31] = assay: Toxicity in Sprague-Dawley rat assessed as atrophy of testis at 10 mg/kg/day administered for 16 days measured on day 16 post last dose; assay type: organism-based; conditions: in vivo, 384 h

**Q.** For `CCCCCCCCCCCCCCC(C)=O`, which Activity (Rattus norvegicus [1]) is on record?
**A.** 82%

**Q.** What about the Activity (Rattus norvegicus [2]) of the same molecule?
**A.** 58%

**Q.** What about the Activity (Rattus norvegicus [3]) of the same molecule?
**A.** 228%

**Q.** And the Activity (Rattus norvegicus [4])?
**A.** 74%

**Q.** What about the Activity (Rattus norvegicus [5]) of the same molecule?
**A.** 74%

**Q.** And the Activity (Rattus norvegicus [6])?
**A.** 75%

**Q.** What about the Activity (Rattus norvegicus [7]) of the same molecule?
**A.** 80%

**Q.** And the Activity (Rattus norvegicus [8])?
**A.** 76%

**Q.** What about the Activity (Rattus norvegicus [9]) of the same molecule?
**A.** 71%

**Q.** What about the Activity (Rattus norvegicus [10]) of the same molecule?
**A.** 67%

**Q.** And the Activity (Rattus norvegicus [11])?
**A.** 69%

**Q.** And the Activity (Rattus norvegicus [12])?
**A.** 68%

**Q.** And the Activity (Rattus norvegicus [13])?
**A.** 244%

**Q.** And the Activity (Rattus norvegicus [14])?
**A.** 225%

**Q.** What about the Activity (Rattus norvegicus [15]) of the same molecule?
**A.** 226%

**Q.** What about the Activity (Rattus norvegicus [16]) of the same molecule?
**A.** 21.4 g/day

**Q.** What about the Activity (Rattus norvegicus [17]) of the same molecule?
**A.** 26.6 g/day

**Q.** What about the Activity (Rattus norvegicus [18]) of the same molecule?
**A.** 4.39%

**Q.** What about the Activity (Rattus norvegicus [19]) of the same molecule?
**A.** 1.13%

**Q.** And the Activity (Rattus norvegicus [20])?
**A.** 0.121%

**Q.** What about the Activity (Rattus norvegicus [21]) of the same molecule?
**A.** 114%

**Q.** What about the Activity (Rattus norvegicus [22]) of the same molecule?
**A.** 111%

**Q.** What about the Activity (Rattus norvegicus [23]) of the same molecule?
**A.** 107%

**Q.** What about the Activity (Rattus norvegicus [24]) of the same molecule?
**A.** 95%

**Q.** And the Activity (Rattus norvegicus [25])?
**A.** 96%

**Q.** And the Activity (Rattus norvegicus [26])?
**A.** 96%

**Q.** What about the Activity (Rattus norvegicus [27]) of the same molecule?
**A.** 91%

**Q.** What about the Activity (Rattus norvegicus [28]) of the same molecule?
**A.** 92%

**Q.** And the Activity (Rattus norvegicus [29])?
**A.** 19%

**Q.** What about the Activity (Rattus norvegicus [30]) of the same molecule?
**A.** 116%

**Q.** What about the Activity (Rattus norvegicus [31]) of the same molecule?
**A.** Non-toxic
